Measurements from ChEMBL document CHEMBL1125592, “Calcium channel blocking and positive inotropic activities of ethyl 5-cyano-1,4-dihydro-6-methyl-2-[(phenylsulfonyl)methyl]-4-aryl-3- pyridine-carboxylate and analogues. Synthesis and structure-activity relationships” (J Med Chem, 1991).
The source made the active and inactive calls. No cut-off for these calls is given here.

Tests used:
Oryctolagus cuniculus [1] = species: Oryctolagus cuniculus; assay: Vasoconstrictor effect at a concentration of 3 x 10e-9 M using nondepolarized isolated rings from rabbit.; assay type: functional
Oryctolagus cuniculus [2] = species: Oryctolagus cuniculus; assay: Vasoconstrictor effect at a concentration of 10e-6 M using nondepolarized isolated rings from rabbit.; assay type: functional
Oryctolagus cuniculus [3] = species: Oryctolagus cuniculus; assay: Vasoconstrictor effect at a concentration of 3 x 10e-9 M using partially depolarized isolated rings from rabbit.; assay type: functional
Oryctolagus cuniculus [4] = species: Oryctolagus cuniculus; assay: Vasoconstrictor effect at a concentration of 10e-7 M using partially depolarized isolated rings from rabbit.; assay type: functional
Oryctolagus cuniculus [5] = species: Oryctolagus cuniculus; assay: Vasoconstrictor effect at a concentration of 10e-6 M using partially depolarized isolated rings from rabbit.; assay type: functional
Oryctolagus cuniculus [6] = species: Oryctolagus cuniculus; assay: Vasoconstrictor effect at a concentration of 10e-8 M using nondepolarized isolated rings from rabbit.; assay type: functional
Oryctolagus cuniculus [7] = species: Oryctolagus cuniculus; assay: Vasoconstrictor effect at a concentration of 3 x 10e-8 M using partially depolarized isolated rings from rabbit.; assay type: functional
Oryctolagus cuniculus [8] = species: Oryctolagus cuniculus; assay: Vasoconstrictor effect at a concentration of 10e-9 M using partially depolarized isolated rings from rabbit.; assay type: functional
Oryctolagus cuniculus [9] = species: Oryctolagus cuniculus; assay: Vasoconstrictor effect at a concentration of 10e-9 M using nondepolarized isolated rings from rabbit.; assay type: functional
Oryctolagus cuniculus [10] = species: Oryctolagus cuniculus; assay: Vasoconstrictor effect at a concentration of 10e-8 M using partially depolarized isolated rings from rabbit.; assay type: functional
Oryctolagus cuniculus [11] = species: Oryctolagus cuniculus; assay: Vasoconstrictor effect at a concentration of 10e-7 M using nondepolarized isolated rings from rabbit.; assay type: functional
Oryctolagus cuniculus [12] = species: Oryctolagus cuniculus; assay: Vasoconstrictor effect at a concentration of 3 x 10e-8 M using nondepolarized isolated rings from rabbit.; assay type: functional
Rattus norvegicus [13] = species: Rattus norvegicus; assay: Cardiovascular activity in isolated rat heart, concentration producing 25% increase in LV + dP/dtmax.; assay type: functional
In short: (§1)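 Isolated Langendorff-perfused rat heart. Coronary flow (CF), LV +dP/dtmax and heart rate recorded during exposure to test agent. Value is the concentration giving a 25% rise in CF or in LV +dP/dtmax, mean ± SE. At least two hearts per compound.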

Rattus norvegicus [14] = species: Rattus norvegicus; assay: Cardiovascular activity in isolated rat heart, concentration producing 25% increase in CF (cardiac flow).; assay type: functional; in short: as §1
[15] = molecular target: Voltage-gated L-type calcium channel (Rattus norvegicus, UniProt P22002+Q02485+P27732); assay: Affinity to bind dihydropyridine receptor (DHP receptor) by inhibiting the radioligand [3H]nitrendipine; assay type: protein assay
In short: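 [3H]nitrendipine displacement, rat brain cortical membranes. Each compound first screened at 1000 nM; if inhibition exceeded 40%, a four- to seven-point curve with unlabeled compound was run. IC50 generally mean of two experiments, each in triplicate. ">1000 nM" means under 40% inhibition of control binding at 1000 nM.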

Rattus norvegicus [16] = species: Rattus norvegicus; assay: Compound was tested for the cardiovascular activity in isolated rat heart. Value represents the concentration producing 25% increase in LV + dP/dtmax; NA indicates not active; assay type: functional; in short: as §1
Rattus norvegicus [17] = species: Rattus norvegicus; assay: Compound was tested for the cardiovascular activity in isolated rat heart. Value represents the concentration producing 25% increase in CF (cardiac flow); NA indicates not active; assay type: functional; in short: as §1
Oryctolagus cuniculus [18] = species: Oryctolagus cuniculus; assay: Vasorelaxant effect at a concentration of 10e-7 M on rabbit aortic rings previously contracted with 1.0 uM Norepinephrine.; assay type: functional, Aorta; parameters: unit not given here
In short: (§2)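 Rabbit aortic rings precontracted with 50 mM KCl or 1.0 μM norepinephrine, then exposed to increasing concentrations of test agent. Relaxation recorded at each concentration.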

Oryctolagus cuniculus [19] = species: Oryctolagus cuniculus; assay: Vasorelaxant effect at a concentration of 10e-4 M on rabbit aortic rings previously contracted with 1.0 uM Norepinephrine.; assay type: functional, Aorta; parameters: unit not given here; in short: as §2
Oryctolagus cuniculus [20] = species: Oryctolagus cuniculus; assay: Vasorelaxant effect at a concentration of 10e-6 M on rabbit aortic rings previously contracted with 50 mM KCl.; assay type: functional, Aorta; parameters: unit not given here; in short: as §2
Oryctolagus cuniculus [21] = species: Oryctolagus cuniculus; assay: Vasorelaxant effect at a concentration of 10e-6 M on rabbit aortic rings previously contracted with 1.0 uM Norepinephrine.; assay type: functional, Aorta; parameters: unit not given here; in short: as §2
Oryctolagus cuniculus [22] = species: Oryctolagus cuniculus; assay: Vasorelaxant effect at a concentration of 10e-5 M on rabbit aortic rings previously contracted with 1.0 uM Norepinephrine.; assay type: functional, Aorta; parameters: unit not given here; in short: as §2
Oryctolagus cuniculus [23] = species: Oryctolagus cuniculus; assay: Vasorelaxant effect at a concentration of 10e-4 M on rabbit aortic rings previously contracted with 50 mM KCl.; assay type: functional, Aorta; parameters: unit not given here; in short: as §2
Oryctolagus cuniculus [24] = species: Oryctolagus cuniculus; assay: Vasorelaxant effect at a concentration of 10e-7 M on rabbit aortic rings previously contracted with 50 mM KCl.; assay type: functional, Aorta; parameters: unit not given here; in short: as §2
Oryctolagus cuniculus [25] = species: Oryctolagus cuniculus; assay: Vasorelaxant effect at a concentration of 10e-5 M on rabbit aortic rings previously contracted with 50 mM KCl.; assay type: functional, Aorta; parameters: unit not given here; in short: as §2

Structure (SMILES)	EC25 (Rattus norvegicus [13])	EC25 (Rattus norvegicus [14]) [nM]	IC50 [15] [nM]	other results
COC(=O)C1=C(C)NC(C)=C([N+](=O)[O-])C1c1ccccc1C(F)(F)F (stereo not drawn)	–	–	–	Vasoconstriction effect (Oryctolagus cuniculus [1]): 0; Vasoconstriction effect (Oryctolagus cuniculus [2]): 15.9; Vasoconstriction effect (Oryctolagus cuniculus [3]): 10.2; Vasoconstriction effect (Oryctolagus cuniculus [4]): 82.1; Vasoconstriction effect (Oryctolagus cuniculus [5]): 93.2; Vasoconstriction effect (Oryctolagus cuniculus [6]): 0; Vasoconstriction effect (Oryctolagus cuniculus [7]): 59.2; Vasoconstriction effect (Oryctolagus cuniculus [8]): 3.2; Vasoconstriction effect (Oryctolagus cuniculus [9]): 0; Vasoconstriction effect (Oryctolagus cuniculus [10]): 32.4; Vasoconstriction effect (Oryctolagus cuniculus [11]): 10; Vasoconstriction effect (Oryctolagus cuniculus [12]): 1.5
C=CCO/C(O)=C1\C(CS(=O)(=O)c2ccccc2)=NC(C)=C(C#N)C1c1ccccc1C(F)(F)F (stereo not drawn)	300 nM	<100	580	–
CC1=C(C#N)C(c2ccccc2C(F)(F)F)/C(=C(\O)OCCN2CCCCC2)C(C[S+]([O-])c2ccccc2)=N1 (stereo not drawn)	–	–	> 1000	EC25 (Rattus norvegicus [16]): inactive; EC25 (Rattus norvegicus [17]): inactive
CCO/C(O)=C1\C(CSc2ccc(NC(C)=O)cc2)=NC(C)=C(C#N)C1c1ccccc1C(F)(F)F (stereo not drawn)	inactive	260	205	–
CCO/C(O)=C1\C(C[S+]([O-])c2ccccc2Cl)=NC(C)=C(C#N)C1c1ccccc1C(F)(F)F (stereo not drawn)	200 nM	260	> 1000	–
CCO/C(O)=C1\C(CS(=O)(=O)c2ccccc2)=NC(C)=C(C#N)C1C1CCCCC1 (stereo not drawn)	1090 nM	520	> 1000	–
CC1=C(C#N)C(c2ccccc2C(F)(F)F)/C(=C(\O)OC(C)C)C(CSc2ccccc2)=N1 (stereo not drawn)	–	–	250	Vasorelaxant effect (Oryctolagus cuniculus [18]): -1; Vasorelaxant effect (Oryctolagus cuniculus [19]): 9; Vasorelaxant effect (Oryctolagus cuniculus [20]): 2; Vasorelaxant effect (Oryctolagus cuniculus [21]): -2; Vasorelaxant effect (Oryctolagus cuniculus [22]): 8; Vasorelaxant effect (Oryctolagus cuniculus [23]): 74; Vasorelaxant effect (Oryctolagus cuniculus [24]): 0; Vasorelaxant effect (Oryctolagus cuniculus [25]): 30
CCO/C(O)=C1\C(CS(=O)(=O)c2ccccc2C)=NC(C)=C(C#N)C1c1ccccc1C(F)(F)F (stereo not drawn)	320 nM	470	> 1000	–
CC1=C(C#N)C(c2ccccc2C(F)(F)F)/C(=C(\O)OCCN(C)Cc2ccccc2)C(C[S+]([O-])c2ccccc2)=N1 (stereo not drawn)	120 nM	420	> 1000	–
CCO/C(O)=C1\C(CS(=O)(=O)c2ccccc2F)=NC(C)=C(C#N)C1c1ccccc1C(F)(F)F (stereo not drawn)	390 nM	90	> 1000	–
CCO/C(O)=C1\C(C[S+]([O-])c2ccccc2C)=NC(C)=C(C#N)C1c1ccccc1C(F)(F)F (stereo not drawn)	130 nM	800	> 1000	–
CCOC(=O)C1=C(C[S+]([O-])c2ccccc2)NC(C)=C(C#N)C1c1cccc([N+](=O)[O-])c1 (stereo in doubt; 32b)	–	–	–	EC25 (Rattus norvegicus [17]): inactive
CCO/C(O)=C1\C(CS(=O)(=O)c2ccncc2)=NC(C)=C(C#N)C1c1ccccn1 (stereo not drawn)	–	–	> 1000	EC25 (Rattus norvegicus [16]): inactive; EC25 (Rattus norvegicus [17]): inactive
CCO/C(O)=C1\C(C[S+]([O-])c2ccncc2)=NC(C)=C(C#N)C1c1ccccn1 (stereo not drawn)	–	–	> 1000	EC25 (Rattus norvegicus [16]): inactive; EC25 (Rattus norvegicus [17]): inactive
CC1=C(C#N)C(c2ccccc2C(F)(F)F)/C(=C(\O)OC(C)C)C(CS(=O)(=O)c2ccccc2)=N1 (stereo not drawn)	inactive	<100	390	–
